Test results reported in ChEMBL document CHEMBL3861957, “Straightforward synthesis of 2,4,6-trisubstituted 1,3,5-triazine compounds targeting cysteine cathepsins K and S” (Eur J Med Chem, 2016).

Assays:
Procathepsin L = Procathepsin L (Homo sapiens, UniProt P07711); experiment: Inhibition of human cathepsin L using Z-Phe-Arg-AMC as substrate after 30 mins by spectromicrofluorimetric method
Procedure, shortened: (§1)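 Enzyme (0.5 nM) preincubated 30 min at 37 °C with inhibitor (0-250 nM) in 0.1 M sodium acetate pH 5.5, 2 mM DTT, 0.01% Brij35. Residual activity on Z-Phe-Arg-AMC at 2.5, 5 and 10 µM, fluorescence ex 350/em 460 nm. IC50 averaged from slopes. Triplicate, repeated three times.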

Cathepsin S = Cathepsin S (Homo sapiens, UniProt P25774); experiment: Inhibition of human cathepsin S using Z-LR-AMC as substrate after 30 mins by spectromicrofluorimetric method
Cathepsin S, sequence (P25774 whole entry): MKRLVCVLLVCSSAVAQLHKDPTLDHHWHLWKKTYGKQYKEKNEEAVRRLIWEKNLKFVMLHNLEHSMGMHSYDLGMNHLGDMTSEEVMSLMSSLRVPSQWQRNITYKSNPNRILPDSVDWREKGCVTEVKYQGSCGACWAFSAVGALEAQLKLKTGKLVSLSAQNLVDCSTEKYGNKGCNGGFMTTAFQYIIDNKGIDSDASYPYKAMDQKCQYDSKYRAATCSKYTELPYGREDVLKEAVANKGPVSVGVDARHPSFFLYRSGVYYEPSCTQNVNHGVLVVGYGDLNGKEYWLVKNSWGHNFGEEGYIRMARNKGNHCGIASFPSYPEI
Procedure, shortened: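 Cathepsin S (0.5 nM) preincubated 30 min at 37 °C with inhibitor (0-250 nM) in 0.1 M sodium acetate pH 5.5 containing 2 mM DTT and 0.01% Brij35. Residual activity read with Z-LR-AMC at 2.5, 5 and 10 µM, fluorescence ex 350/em 460 nm. IC50 averaged from slopes. Triplicate, repeated three times.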

Cathepsin B = Cathepsin B (Homo sapiens, UniProt P07858); experiment: Inhibition of human cathepsin B using Z-Phe-Arg-AMC as substrate after 30 mins by spectromicrofluorimetric method; procedure, shortened: as §1
Cathepsin K = biological target: T1, Cathepsin K (Homo sapiens, UniProt P43235); experiment: Inhibition of human cathepsin K expressed in Pichia pastoris using Z-Phe-Arg-AMC as substrate after 30 mins by spectromicrofluorimetric method; procedure, shortened: as §1
T1 sequence (P43235 whole entry): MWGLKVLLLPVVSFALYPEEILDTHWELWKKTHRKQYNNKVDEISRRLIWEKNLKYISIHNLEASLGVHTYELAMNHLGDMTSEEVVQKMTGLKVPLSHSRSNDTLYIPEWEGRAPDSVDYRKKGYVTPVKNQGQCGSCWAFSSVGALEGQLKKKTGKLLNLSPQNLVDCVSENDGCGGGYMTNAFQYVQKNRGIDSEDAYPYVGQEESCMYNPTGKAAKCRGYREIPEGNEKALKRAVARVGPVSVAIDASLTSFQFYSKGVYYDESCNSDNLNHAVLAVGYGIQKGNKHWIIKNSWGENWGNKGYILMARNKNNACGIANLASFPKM

Procathepsin L, sequence (P07711 whole entry): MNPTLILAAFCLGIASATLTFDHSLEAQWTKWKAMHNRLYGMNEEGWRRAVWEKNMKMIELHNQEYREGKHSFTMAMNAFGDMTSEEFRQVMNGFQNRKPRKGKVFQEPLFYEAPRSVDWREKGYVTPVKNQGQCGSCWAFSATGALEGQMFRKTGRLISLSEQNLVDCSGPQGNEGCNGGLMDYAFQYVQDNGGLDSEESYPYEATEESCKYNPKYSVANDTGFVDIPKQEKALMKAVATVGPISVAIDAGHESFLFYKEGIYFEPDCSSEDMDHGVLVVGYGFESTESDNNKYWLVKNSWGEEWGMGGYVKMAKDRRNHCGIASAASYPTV

IC50 (Procathepsin L) | IC50 (Cathepsin S) | IC50 (Cathepsin B) | IC50 (Cathepsin K) | SMILES
 | 23 nM |  | 28 nM | N#Cc1nc(Nc2ccc(C(F)(F)F)cc2)nc(N2CCNCC2)n1
136 nM | 90 nM |  | 17 nM | N#Cc1nc(Nc2ccc([N+](=O)[O-])cc2)nc(NC2CCCCC2)n1
113 nM |  | 57 nM | 28 nM | N#Cc1ccc(Nc2nc(C#N)nc(N3CCNCC3)n2)cc1
17 nM | 17 nM | 45 nM | 17 nM | COc1ccc(Nc2nc(C#N)nc(N3CCNCC3)n2)cc1
23 nM | 28 nM | 79 nM | 17 nM | N#Cc1nc(Nc2cccc([N+](=O)[O-])c2)nc(NC2CCCCC2)n1
17 nM | 23 nM |  | 17 nM | N#Cc1nc(Nc2ccc([N+](=O)[O-])cc2)nc(N2CCNCC2)n1

More lines, now with the values behind:

SMILES | IC50 (Procathepsin L) | IC50 (Cathepsin S) | IC50 (Cathepsin B) | IC50 (Cathepsin K)
N#Cc1nc(Nc2cccc([N+](=O)[O-])c2)nc(N2CCNCC2)n1 | 17 nM | 17 nM | 34 nM | 17 nM
N#Cc1nc(NC[C@H](O)c2ccccc2)nc(N2CCNCC2)n1 | 45 nM | 23 nM | 136 nM | 68 nM
N#Cc1nc(NC[C@H](O)c2ccccc2)nc(NC2CCCCC2)n1 |  | 23 nM |  | 70 nM
COc1ccc(Nc2nc(C#N)nc(NC3CCCCC3)n2)cc1 | 226 nM | 136 nM |  | 23 nM
Cc1cccc(CNc2nc(C#N)nc(NC3CCCCC3)n2)c1 |  | 23 nM |  | 60 nM
Cc1cccc(CNc2nc(C#N)nc(N3CCNCC3)n2)c1 |  | 17 nM | 57 nM | 23 nM
N#Cc1nc(Nc2ccc(C(F)(F)F)cc2)nc(NC2CCCCC2)n1 |  | 102 nM |  | 34 nM
N#Cc1nc(NCCc2ccccc2)nc(NC2CCCCC2)n1 |  | 23 nM |  | 80 nM
N#Cc1ccc(Nc2nc(C#N)nc(NC3CCCCC3)n2)cc1 |  | 23 nM |  | 67 nM
